Experimental data: ChEMBL document CHEMBL3425429
Activity calls are given as the source filed them. No cut-off for these calls is given here.

Tests used:
[1] = test system: MDA-MB-231; assay: Induction of apoptosis in human MDA-MB-231 cells assessed as early apoptotic cells at 0.03 uM after 24 hrs by annexin V-FITC/propidium iodide staining-based flow cytometric analysis (reference value: 1.58%); assay type: functional
[2] = test system: Rattus norvegicus; assay: AUC (0 to infinity) in Sprague-Dawley rat at 10 mg/kg, po by LC/MS analysis; assay type: ADME, organism-based, Plasma; set-up: time infinity, dose 10 mg/kg, route oral; settings: in vivo
In short: (§1)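 Single oral gavage dose in male Sprague-Dawley rats fasted overnight; serial blood drawn via surgically placed jugular vein catheters at set times, plasma separated at once and measured by HPLC-MS/MS; noncompartmental parameters fitted; n=5.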

[3] = biological target: Aurora kinase A (Homo sapiens, UniProt O14965); assay: Inhibition of human Aurora-A
In short: (§2)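 Recombinant human protein kinases screened through the Eurofins KinaseProfiler service. IC50 values are means of two independent experiments.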

[4] = test system: MDA-MB-231; assay: Induction of apoptosis in human MDA-MB-231 cells assessed as early apoptotic cells at 0.1 uM after 48 hrs by annexin V-FITC/propidium iodide staining-based flow cytometric analysis (reference value: […]); assay type: functional
[5] = biological target: Mitogen-activated protein kinase 8 (Homo sapiens, UniProt P45983); assay: Inhibition of human JNK1alpha1; in short: as §2
[6] = test system: MDA-MB-231; assay: Induction of apoptosis in human MDA-MB-231 cells assessed as viable cells at 0.3 uM after 48 hrs by annexin V-FITC/propidium iodide staining-based flow cytometric analysis (reference value: 94.4%); assay type: functional; settings: MDA-MB-231, 48 h, read-out: Activity
[7] = test system: MDA-MB-231; assay: Cell cycle arrest in human MDA-MB-231 cells assessed as accumulation at G0/G1 phase at 0.1 to 0.3 uM after 24 to 48 hrs by flow cytometric analysis; assay type: functional, cell-based
[8] = Cytotoxicity against human MDA-MB-436 cells assessed as cell viability after 72 hrs by MTT assay; assay type: functional, cell-based; settings: MDA-MB-436, 72 h
[9] = biological target: Serine/threonine-protein kinase TBK1 (Homo sapiens, UniProt Q9UHD2); assay: Inhibition of human TBK1; in short: as §2
[10] = test system: MDA-MB-231; assay: Induction of apoptosis in human MDA-MB-231 cells assessed as early apoptotic cells at 0.3 uM after 48 hrs by annexin V-FITC/propidium iodide staining-based flow cytometric analysis (reference value: […]); assay type: functional
[11] = test system: MDA-MB-231; assay: cells; settings: Homo sapiens, MDA-MB-231, 72 h
[12] = test system: Ramos; assay: Cytotoxicity against human Ramos cells assessed as cell viability after 72 hrs by MTT assay; assay type: functional, cell-based
[13] = test system: MDA-MB-231; assay: Induction of apoptosis in human MDA-MB-231 cells assessed as viable cells at 0.3 uM after 24 hrs by annexin V-FITC/propidium iodide staining-based flow cytometric analysis (reference value: 95.5%); assay type: functional; settings: MDA-MB-231, 24 h, read-out: Activity
[14] = Terminal half life in Sprague-Dawley rat at 10 mg/kg, po by LC/MS analysis; assay type: ADME, organism-based; set-up: dose 10 mg/kg, route oral; settings: in vivo, read-out: beta t1/2 (converted)
In short: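 Male Sprague-Dawley rats fitted with jugular vein catheters and fasted overnight, then given a single 10 mg/kg oral gavage dose; n=5. Serial blood samples were spun at once to plasma and analysed by LC-MS/MS. Noncompartmental parameters were fitted.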

[15] = Clearance in Sprague-Dawley rat at 10 mg/kg, po by LC/MS analysis; assay type: ADME, organism-based; set-up: dose 10 mg/kg, route oral; settings: in vivo; in short: as §1
[16] = biological target: Cyclin-dependent kinase 7 (Homo sapiens, UniProt P50613); assay: Inhibition of human CDK7; in short: as §2
[17] = test system: Mus musculus; assay: In vivo inhibition of ERK phosphorylation in tumor of SCID mouse xenografted with human MDA-MB-231 cells at 30 mg/kg/day, po administered for 18 days measured post last dose by immunohistochemical analysis relative to vehicle-treated control; assay type: functional, organism-based
In short: (§3)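 SCID mice carrying subcutaneous MDA-MB-231 xenografts received oral dosing once daily for 18 days (vehicle 25% PEG400 plus 5% DMSO in sterile water); at the end, tumors formalin-fixed and paraffin-embedded, 4–8 μm sections immunostained (Ki67, phospho-proteins) or TUNEL/AP-Red labelled, and compared with control.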

[18] = test system: MDA-MB-231; assay: Antitumor activity against human MDA-MB-231 cells xenografted in mouse assessed as tumor growth inhibition at 40 mg/kg/day, po; assay type: functional, organism-based
In short: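 Oral daily dosing at 40 mg kg−1 d−1 began once MDA-MB-231 xenografts reached about 200 mm3; three mice per group; tumor volume tracked.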

[19] = test system: MDA-MB-231; assay: Induction of apoptosis in human MDA-MB-231 cells assessed as late apoptotic cells at 0.03 uM after 24 hrs by annexin V-FITC/propidium iodide staining-based flow cytometric analysis (reference value: 2.67%); assay type: functional
[20] = biological target: RAC-alpha serine/threonine-protein kinase (Homo sapiens, UniProt P31749); assay: Inhibition of human PKBalpha; in short: as §2
[21] = test system: Mus musculus; assay: In vivo inhibition of Src phosphorylation in tumor of SCID mouse xenografted with human MDA-MB-231 cells at 30 mg/kg/day, po administered for 18 days measured post last dose by immunohistochemical analysis relative to vehicle-treated control; assay type: functional, organism-based; in short: as §3
[22] = biological target: RAC-beta serine/threonine-protein kinase (Homo sapiens, UniProt P31751); assay: Inhibition of human PKBbeta; in short: as §2
[23] = biological target: Mitogen-activated protein kinase 1 (Homo sapiens, UniProt P28482); assay: Inhibition of human MAPK1; in short: as §2
[24] = test system: MDA-MB-453; assay: Cytotoxicity against human MDA-MB-453 cells assessed as cell viability after 72 hrs by MTT assay; assay type: functional, cell-based; settings: MDA-MB-453, 72 h
[25] = biological target: Serine/threonine-protein kinase pim-1 (Homo sapiens, UniProt P11309); assay: Inhibition of human Pim1; in short: as §2
[26] = test system: MDA-MB-231; assay: Antiinvasive activity against human MDA-MB-231 cells at 0.1 uM after 24 hrs by transwell assay; assay type: functional, cell-based
[27] = test system: MDA-MB-231; assay: Induction of apoptosis in human MDA-MB-231 cells assessed as viable cells at 0.1 uM after 24 hrs by annexin V-FITC/propidium iodide staining-based flow cytometric analysis (reference value: 95.5%); assay type: functional; settings: MDA-MB-231, 24 h, read-out: Activity
[28] = test system: MDA-MB-231; assay: Induction of apoptosis in human MDA-MB-231 cells assessed as viable cells at 0.03 uM after 24 hrs by annexin V-FITC/propidium iodide staining-based flow cytometric analysis (reference value: 95.5%); assay type: functional; settings: MDA-MB-231, 24 h, read-out: Activity
[29] = biological target: Glycogen synthase kinase-3 beta (Homo sapiens, UniProt P49841); assay: Inhibition of human GSK3beta; in short: as §2
[30] = test system: MDA-MB-231; assay: Antitumor activity against human MDA-MB-231 cells xenografted in SCID mouse assessed as increase in number of apoptotic cells in tumor at 30 mg/kg/day, po administered for 18 days measured post last dose by TUNEL assay; assay type: functional, organism-based; in short: as §3
[31] = test system: Mus musculus; assay: Toxicity in SCID mouse xenografted with human MDA-MB-231 cells at 7.5 to 15 mg/kg/day, po qd administered for 18 days measured everyday during compound dosing; assay type: organism-based; set-up: route oral; settings: in vivo, 432 h
In short: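 SCID mice (5–6 weeks) implanted subcutaneously with 100 μL of MDA-MB-231 suspension at 5 ×10^7 per mL. At 150–200 mm3 tumours, mice were randomised (6 per group) and dosed orally once daily for 18 days in water with 25% PEG400 plus 5% DMSO. Side effects were monitored daily.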

[32] = biological target: Serine/threonine-protein kinase PAK 1 (Homo sapiens, UniProt Q13153); assay: Inhibition of human PAK1; in short: as §2
Serine/threonine-protein kinase PAK 1, sequence (Q13153 whole entry): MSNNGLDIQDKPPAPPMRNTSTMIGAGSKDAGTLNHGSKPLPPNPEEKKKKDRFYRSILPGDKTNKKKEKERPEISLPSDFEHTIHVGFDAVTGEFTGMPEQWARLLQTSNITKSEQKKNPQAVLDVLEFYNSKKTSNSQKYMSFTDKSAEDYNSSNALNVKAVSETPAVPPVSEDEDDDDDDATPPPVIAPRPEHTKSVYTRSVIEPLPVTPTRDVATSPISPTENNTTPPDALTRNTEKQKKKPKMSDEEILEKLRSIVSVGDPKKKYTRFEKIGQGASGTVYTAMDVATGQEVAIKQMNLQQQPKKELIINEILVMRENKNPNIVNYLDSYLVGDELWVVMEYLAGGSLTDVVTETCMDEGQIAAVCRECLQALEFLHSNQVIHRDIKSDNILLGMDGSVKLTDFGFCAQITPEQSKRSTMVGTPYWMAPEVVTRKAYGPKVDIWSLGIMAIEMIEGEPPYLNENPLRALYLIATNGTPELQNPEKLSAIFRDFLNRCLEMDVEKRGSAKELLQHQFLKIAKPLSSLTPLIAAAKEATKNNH

Mitogen-activated protein kinase 8, sequence (P45983 whole entry, looked up): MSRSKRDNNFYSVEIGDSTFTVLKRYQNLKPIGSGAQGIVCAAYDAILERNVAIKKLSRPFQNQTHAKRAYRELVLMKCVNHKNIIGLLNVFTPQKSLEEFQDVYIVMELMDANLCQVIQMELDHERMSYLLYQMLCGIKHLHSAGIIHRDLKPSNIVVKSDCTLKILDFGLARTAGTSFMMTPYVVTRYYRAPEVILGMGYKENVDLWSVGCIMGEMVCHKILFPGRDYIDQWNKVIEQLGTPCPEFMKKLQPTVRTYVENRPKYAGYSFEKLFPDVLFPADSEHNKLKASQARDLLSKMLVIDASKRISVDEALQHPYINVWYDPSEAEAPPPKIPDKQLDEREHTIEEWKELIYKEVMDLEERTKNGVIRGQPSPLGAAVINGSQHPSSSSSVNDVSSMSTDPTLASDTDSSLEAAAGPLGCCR
Cyclin-dependent kinase 7, sequence (P50613 whole entry): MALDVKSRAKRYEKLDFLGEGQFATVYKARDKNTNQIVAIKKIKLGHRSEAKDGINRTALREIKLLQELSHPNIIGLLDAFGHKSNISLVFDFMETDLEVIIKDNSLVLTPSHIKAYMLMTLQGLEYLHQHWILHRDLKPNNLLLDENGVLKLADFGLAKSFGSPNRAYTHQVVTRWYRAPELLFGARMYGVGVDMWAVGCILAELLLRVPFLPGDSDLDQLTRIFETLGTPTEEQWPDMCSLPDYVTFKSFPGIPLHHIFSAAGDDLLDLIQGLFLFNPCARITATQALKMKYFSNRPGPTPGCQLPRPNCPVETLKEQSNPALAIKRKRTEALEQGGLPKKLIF
RAC-beta serine/threonine-protein kinase, sequence (P31751 whole entry): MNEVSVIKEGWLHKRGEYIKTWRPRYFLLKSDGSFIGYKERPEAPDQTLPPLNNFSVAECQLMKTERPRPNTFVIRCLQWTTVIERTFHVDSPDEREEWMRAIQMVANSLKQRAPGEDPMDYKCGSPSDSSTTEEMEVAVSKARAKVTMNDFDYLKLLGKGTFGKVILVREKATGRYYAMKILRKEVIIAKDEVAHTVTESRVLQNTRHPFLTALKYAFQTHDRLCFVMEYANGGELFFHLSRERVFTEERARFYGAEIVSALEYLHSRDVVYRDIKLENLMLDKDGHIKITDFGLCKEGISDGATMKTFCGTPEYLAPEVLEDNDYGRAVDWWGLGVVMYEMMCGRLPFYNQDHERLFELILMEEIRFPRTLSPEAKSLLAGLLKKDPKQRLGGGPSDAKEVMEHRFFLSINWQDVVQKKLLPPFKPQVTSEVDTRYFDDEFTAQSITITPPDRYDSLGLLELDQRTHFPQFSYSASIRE
Serine/threonine-protein kinase pim-1, sequence (P11309 whole entry): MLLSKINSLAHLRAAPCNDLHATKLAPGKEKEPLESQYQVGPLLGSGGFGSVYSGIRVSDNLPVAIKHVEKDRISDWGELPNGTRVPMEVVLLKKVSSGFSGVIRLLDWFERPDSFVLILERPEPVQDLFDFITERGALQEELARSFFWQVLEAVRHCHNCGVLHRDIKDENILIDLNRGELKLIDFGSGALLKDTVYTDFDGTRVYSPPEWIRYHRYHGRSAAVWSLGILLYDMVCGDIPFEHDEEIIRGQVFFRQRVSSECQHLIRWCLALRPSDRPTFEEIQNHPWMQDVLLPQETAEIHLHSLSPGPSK
Serine/threonine-protein kinase TBK1, sequence (Q9UHD2 whole entry): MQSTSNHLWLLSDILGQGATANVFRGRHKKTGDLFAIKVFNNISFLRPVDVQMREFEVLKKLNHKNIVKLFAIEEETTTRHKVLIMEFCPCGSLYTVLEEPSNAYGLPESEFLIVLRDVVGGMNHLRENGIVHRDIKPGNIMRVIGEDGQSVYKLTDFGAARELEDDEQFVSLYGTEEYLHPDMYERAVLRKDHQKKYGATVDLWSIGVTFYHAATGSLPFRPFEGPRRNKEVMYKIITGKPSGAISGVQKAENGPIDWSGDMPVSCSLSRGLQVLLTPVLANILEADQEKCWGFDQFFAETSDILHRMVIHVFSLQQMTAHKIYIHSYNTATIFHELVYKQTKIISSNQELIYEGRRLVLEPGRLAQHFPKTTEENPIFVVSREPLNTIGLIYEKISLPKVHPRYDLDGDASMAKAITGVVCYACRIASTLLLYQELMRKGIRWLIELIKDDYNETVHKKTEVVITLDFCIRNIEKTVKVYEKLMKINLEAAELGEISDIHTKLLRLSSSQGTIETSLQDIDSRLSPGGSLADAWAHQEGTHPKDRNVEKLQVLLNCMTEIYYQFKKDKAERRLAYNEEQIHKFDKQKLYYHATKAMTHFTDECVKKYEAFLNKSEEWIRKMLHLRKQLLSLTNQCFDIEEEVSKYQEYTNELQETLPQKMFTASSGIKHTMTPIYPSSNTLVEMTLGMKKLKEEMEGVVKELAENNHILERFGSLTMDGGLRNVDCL
Glycogen synthase kinase-3 beta, sequence (P49841 whole entry): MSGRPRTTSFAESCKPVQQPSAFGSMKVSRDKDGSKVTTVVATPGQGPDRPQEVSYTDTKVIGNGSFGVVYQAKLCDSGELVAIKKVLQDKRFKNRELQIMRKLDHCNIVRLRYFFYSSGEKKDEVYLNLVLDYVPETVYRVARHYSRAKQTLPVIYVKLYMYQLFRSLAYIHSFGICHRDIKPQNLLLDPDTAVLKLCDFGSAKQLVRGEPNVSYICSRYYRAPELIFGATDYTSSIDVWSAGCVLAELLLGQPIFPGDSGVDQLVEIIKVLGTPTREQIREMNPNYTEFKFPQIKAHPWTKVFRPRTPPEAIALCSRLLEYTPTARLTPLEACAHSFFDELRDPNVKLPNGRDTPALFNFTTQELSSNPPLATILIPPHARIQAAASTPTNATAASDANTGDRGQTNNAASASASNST
Aurora kinase A, sequence (O14965 whole entry): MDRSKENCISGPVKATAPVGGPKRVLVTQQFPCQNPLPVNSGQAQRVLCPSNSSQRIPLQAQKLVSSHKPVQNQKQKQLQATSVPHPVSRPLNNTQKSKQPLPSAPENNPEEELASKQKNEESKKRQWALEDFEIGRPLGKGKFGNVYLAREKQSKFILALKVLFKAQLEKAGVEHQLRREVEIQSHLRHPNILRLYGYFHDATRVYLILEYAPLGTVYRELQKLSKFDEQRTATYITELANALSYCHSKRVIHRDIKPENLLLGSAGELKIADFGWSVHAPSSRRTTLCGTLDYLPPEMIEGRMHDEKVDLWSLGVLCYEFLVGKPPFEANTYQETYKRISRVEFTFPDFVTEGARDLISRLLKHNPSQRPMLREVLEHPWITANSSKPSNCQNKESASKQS
Mitogen-activated protein kinase 1, sequence (P28482 whole entry): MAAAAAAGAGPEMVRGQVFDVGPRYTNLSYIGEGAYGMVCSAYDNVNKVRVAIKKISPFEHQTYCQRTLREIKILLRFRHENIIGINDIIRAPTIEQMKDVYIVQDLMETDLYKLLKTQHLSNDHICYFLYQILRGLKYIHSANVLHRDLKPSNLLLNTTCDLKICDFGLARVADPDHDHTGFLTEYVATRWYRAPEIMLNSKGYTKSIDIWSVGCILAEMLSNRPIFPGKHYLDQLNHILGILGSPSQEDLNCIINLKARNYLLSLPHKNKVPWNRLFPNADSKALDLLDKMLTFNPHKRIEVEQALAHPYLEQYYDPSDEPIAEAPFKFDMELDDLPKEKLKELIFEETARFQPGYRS
RAC-alpha serine/threonine-protein kinase, sequence (P31749 whole entry): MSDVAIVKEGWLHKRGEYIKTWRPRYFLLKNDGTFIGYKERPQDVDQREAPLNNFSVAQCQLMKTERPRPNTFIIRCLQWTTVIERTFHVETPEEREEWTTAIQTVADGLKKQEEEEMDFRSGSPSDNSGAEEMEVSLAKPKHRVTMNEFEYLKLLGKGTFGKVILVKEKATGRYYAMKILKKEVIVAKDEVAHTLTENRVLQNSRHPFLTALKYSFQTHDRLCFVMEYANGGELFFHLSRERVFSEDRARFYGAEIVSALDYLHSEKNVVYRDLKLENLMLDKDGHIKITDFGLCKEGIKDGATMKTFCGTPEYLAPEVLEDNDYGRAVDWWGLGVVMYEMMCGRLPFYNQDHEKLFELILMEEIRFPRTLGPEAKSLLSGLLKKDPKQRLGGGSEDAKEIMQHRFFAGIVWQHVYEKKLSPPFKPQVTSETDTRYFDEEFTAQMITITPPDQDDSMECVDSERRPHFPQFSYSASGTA

Question: Which Activity [1] does the source give for `CCn1nc(C#Cc2cc(C(=O)Nc3ccc(CN4CCN(C)CC4)c(C(F)(F)F)c3)ccc2C)c2c(N)ncnc21` here?
Answer: 2.29%

Question: What about the AUC [2] of the same compound?
Answer: 4772.5 µg/L/h

Question: What about the IC50 [3] of the same compound?
Answer: > 10 µM

Question: And the Activity [4]?
Answer: 13.9%

Question: What about the IC50 [5] of the same compound?
Answer: > 10 µM

Question: What about the viability at 0.3 µM [6] of the same compound?
Answer: 63.2%

Question: What about the Activity [7] of the same compound?
Answer: Active

Question: What about the IC50 [8] of the same compound?
Answer: 0.316 µM

Question: What about the IC50 [9] of the same compound?
Answer: > 10 µM

Question: And the Activity [10]?
Answer: 24.1%

Question: What about the IC50 [11] of the same compound?
Answer: 0.011 µM

Question: And the IC50 [12]?
Answer: 10 µM

Question: What about the viability at 0.3 µM [13] of the same compound?
Answer: 76.7%

Question: What about the half-life [14] of the same compound?
Answer: 12.8 h

Question: And the CL/F [15]?
Answer: 35 mL/min/kg

Question: And the IC50 [16]?
Answer: > 10 µM

Question: What about the inhibition [17] of the same compound?
Answer: Active

Question: What about the TGI [18] of the same compound?
Answer: Active

Question: What about the Activity [19] of the same compound?
Answer: 3.92%

Question: What about the IC50 [20] of the same compound?
Answer: > 10 µM

Question: What about the inhibition [21] of the same compound?
Answer: Active

Question: What about the IC50 [22] of the same compound?
Answer: > 10 µM

Question: And the IC50 [23]?
Answer: > 10 µM

Question: What about the IC50 [24] of the same compound?
Answer: 0.325 µM

Question: And the IC50 [25]?
Answer: > 10 µM

Question: What about the Activity [26] of the same compound?
Answer: Active

Question: And the viability at 0.1 µM [27]?
Answer: 79.1%

Question: What about the viability at 0.03 µM [28] of the same compound?
Answer: 92.9%

Question: What about the IC50 [29] of the same compound?
Answer: > 10 µM

Question: And the Activity [30]?
Answer: Active

Question: And the Activity [31]?
Answer: Non-toxic

Question: What about the IC50 [32] of the same compound?
Answer: > 10 µM
